Active and inactive are the calls of the source. The calls are words filed in the database; no cut-off is given here.
Tests used:
[1] = Antiproliferative activity against Her2-overexpressing human SKBR3 cells after 1 to 3 days by MTS assay; assay type: functional; conditions: SK-BR-3
Outline: (§1)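 Cells seeded at 3 × 10^3 (Skbr3) or 2 × 10^3 (H1975) per well and left to attach overnight, then exposed to varying compound concentrations or 1% DMSO vehicle at 37 °C for 1, 2 and 3 days. Viability read by MTS colorimetric assay at 490 nm and expressed as percent of DMSO-only absorbance. Skbr3 in RPMI 1640 with 25 mM HEPES; H1975 in RPMI 1640 with L-glutamine; both with 10% FBS and penicillin/streptomycin.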

[2] = Antiproliferative activity against gefitinib-resistant human NCI-H1975 cells after 1 to 3 days by MTS assay; assay type: functional; outline: as §1
[3] = system: NCI-H1975; assay: cells; conditions: Homo sapiens, NCI-H1975, 24 h, read-out: Activity
[4] = molecular target: Heat shock protein HSP 90-alpha (Homo sapiens, UniProt P07900); assay: Inhibition of fluorescein isothiocyanate labeled geldanamycin binding to N-terminal domain of full length human recombinant Hsp90alpha expressed in Escherichia coli BL21 (DE3) after 14 hrs by fluorescence polarization assay
[5] = system: NCI-H1975; assay: Induction of apoptosis in gefitinib-resistant human NCI-H1975 cells assessed as cleavage of caspase 3 at 0.5 uM after 24 hrs by Western blot analysis; assay type: functional, cell-based
Outline: (§2)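 H1975 cells seeded 1 × 10^6 per 100 mm dish, attached overnight, exposed 24 h to 0.05, 0.1, 0.5, 1 and 2 µM compound, with 1% DMSO and 1 µM geldanamycin as controls. Lysed in Tris-HCl pH 7.6/NaCl/NP-40/deoxycholate/SDS buffer; 30 µg per lane SDS-PAGE, PVDF, 5% milk block, specific antibodies (PARP, caspase 3, cleaved caspase 3/8, β-actin), HRP secondary, ECL detection.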

[6] = system: NCI-H1975; assay: Induction of apoptosis in gefitinib-resistant human NCI-H1975 cells assessed as cleavage of caspase 8 at 0.5 uM after 24 hrs by Western blot analysis; assay type: functional, cell-based; outline: as §2
[7] = system: NCI-H1975; assay: Induction of apoptosis in gefitinib-resistant human NCI-H1975 cells assessed as cleavage of PARP at 0.5 uM after 24 hrs by Western blot analysis; assay type: functional, cell-based; outline: as §2
[8] = system: NCI-H1975; assay: Induction of apoptosis in gefitinib-resistant human NCI-H1975 cells assessed as necrotic cells at 0.5 uM after 24 hrs by Annexin V-FITC/propidium iodide staining based flow cytometry (reference value: 2.68%); assay type: functional
[9] = system: NCI-H1975; assay: Induction of apoptosis in gefitinib-resistant human NCI-H1975 cells assessed as late apoptotic cells at 0.5 uM after 24 hrs by Annexin V-FITC/propidium iodide staining based flow cytometry (reference value: 2.79%); assay type: functional
[10] = system: NCI-H1975; assay: Induction of apoptosis in gefitinib-resistant human NCI-H1975 cells assessed as early apoptotic cells at 0.5 uM after 24 hrs by Annexin V-FITC/propidium iodide staining based flow cytometry (reference value: 1.85%); assay type: functional
[11] = Effect on beta-actin level in gefitinib-resistant human NCI-H1975 cells at 0.05 to 2 uM after 24 hrs by Western blot analysis; assay type: ADME, cell-based; conditions: nci-h1975, 24 h; outline: as §2
[12] = system: NCI-H1975; assay: Antitumor activity against human NCI-H1975 cells xenografted in NOD-scid IL2Rgamma-null mouse assessed as tumor growth inhibition at 10 mg/kg, ip administered daily followed by weekend rest for 2 weeks measured twice per week during compound dosing; assay type: functional, organism-based
[13] = molecular target: CYP3A (Homo sapiens, UniProt P08684+P20815+P24462+Q9HB55); assay: Inhibition of CYP3A in human liver microsomes assessed as midazolam 1'-hydroxylation by LC/MS/MS analysis; assay type: ADME; conditions: probe midazolam (1'-hydroxylation)
Outline: (§3)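 Pooled human liver microsomes incubated without and with compound at 0–50 µM final (acetonitrile below 0.5%); probe activities in cocktail incubation: phenacetin O-deethylation (CYP1A2), tolbutamide 4-hydroxylation (2C9), omeprazole hydroxylation (2C19), dextromethorphan O-demethylation (2D6), midazolam 1'-hydroxylation (3A). Metabolites quantified by tandem mass spectrometry; duplicates; IC50 derived.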

[14] = molecular target: T1, Cytochrome P450 1A2 (Homo sapiens, UniProt P05177); assay: Inhibition of CYP1A2 in human liver microsomes assessed as phenacetin O-deethylation by LC/MS/MS analysis; assay type: ADME; outline: as §3
T1 sequence (P05177 whole entry): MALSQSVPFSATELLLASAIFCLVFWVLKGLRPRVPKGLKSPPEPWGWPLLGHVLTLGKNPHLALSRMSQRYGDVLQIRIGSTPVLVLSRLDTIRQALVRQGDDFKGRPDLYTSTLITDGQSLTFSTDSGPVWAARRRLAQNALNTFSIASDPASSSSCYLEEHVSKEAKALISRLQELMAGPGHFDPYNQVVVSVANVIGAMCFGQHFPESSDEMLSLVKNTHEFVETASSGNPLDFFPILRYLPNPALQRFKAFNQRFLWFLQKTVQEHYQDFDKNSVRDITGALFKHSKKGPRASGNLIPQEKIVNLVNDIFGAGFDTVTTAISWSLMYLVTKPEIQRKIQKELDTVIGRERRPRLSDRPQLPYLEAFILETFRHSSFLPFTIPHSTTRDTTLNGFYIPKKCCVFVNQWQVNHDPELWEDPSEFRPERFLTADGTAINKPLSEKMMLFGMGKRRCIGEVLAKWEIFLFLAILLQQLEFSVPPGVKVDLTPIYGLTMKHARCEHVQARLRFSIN

[15] = molecular target: Cytochrome P450 2C9 (Homo sapiens, UniProt P11712); assay: Inhibition of CYP2C9 in human liver microsomes assessed as tolbutamide 4-methylhydroxylation by LC/MS/MS analysis; assay type: ADME; outline: as §3
Chain of Cytochrome P450 2C9 (P11712 whole entry): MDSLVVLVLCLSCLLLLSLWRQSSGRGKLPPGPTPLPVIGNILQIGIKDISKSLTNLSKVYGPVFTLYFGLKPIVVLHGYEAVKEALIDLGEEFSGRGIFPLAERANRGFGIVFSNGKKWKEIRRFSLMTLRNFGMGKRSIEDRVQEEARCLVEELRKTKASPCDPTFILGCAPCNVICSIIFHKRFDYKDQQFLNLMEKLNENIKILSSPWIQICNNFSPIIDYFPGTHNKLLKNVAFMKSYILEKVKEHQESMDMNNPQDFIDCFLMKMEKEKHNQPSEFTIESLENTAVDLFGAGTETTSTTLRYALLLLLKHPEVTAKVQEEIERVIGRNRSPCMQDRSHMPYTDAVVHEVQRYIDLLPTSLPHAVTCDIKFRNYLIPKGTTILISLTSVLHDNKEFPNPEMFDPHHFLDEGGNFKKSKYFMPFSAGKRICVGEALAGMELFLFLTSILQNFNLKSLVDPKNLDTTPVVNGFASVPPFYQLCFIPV

[16] = molecular target: Cytochrome P450 2C19 (Homo sapiens, UniProt P33261); assay: Inhibition of CYP2C19 in human liver microsomes assessed as omepraozle hydroxylation by LC/MS/MS analysis; assay type: ADME; outline: as §3
Chain of Cytochrome P450 2C19 (P33261 whole entry): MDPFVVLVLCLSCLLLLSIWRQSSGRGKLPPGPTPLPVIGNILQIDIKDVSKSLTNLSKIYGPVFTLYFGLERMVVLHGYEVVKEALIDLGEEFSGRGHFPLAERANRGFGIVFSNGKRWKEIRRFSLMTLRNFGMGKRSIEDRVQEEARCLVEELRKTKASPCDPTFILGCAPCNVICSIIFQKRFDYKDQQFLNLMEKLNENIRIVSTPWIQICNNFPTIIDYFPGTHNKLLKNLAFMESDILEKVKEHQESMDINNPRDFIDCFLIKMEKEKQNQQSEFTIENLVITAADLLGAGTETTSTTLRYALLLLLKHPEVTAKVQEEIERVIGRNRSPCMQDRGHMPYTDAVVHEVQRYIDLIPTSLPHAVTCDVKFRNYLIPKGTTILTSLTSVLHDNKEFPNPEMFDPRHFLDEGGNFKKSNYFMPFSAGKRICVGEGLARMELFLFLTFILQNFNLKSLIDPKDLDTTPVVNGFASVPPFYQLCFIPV

[17] = molecular target: Cytochrome P450 2D6 (Homo sapiens, UniProt P10635); assay: Inhibition of CYP2D6 in human liver microsomes assessed as dextromethorphan O-demethylation by LC/MS/MS analysis; assay type: ADME; outline: as §3
Chain of Cytochrome P450 2D6 (P10635 whole entry): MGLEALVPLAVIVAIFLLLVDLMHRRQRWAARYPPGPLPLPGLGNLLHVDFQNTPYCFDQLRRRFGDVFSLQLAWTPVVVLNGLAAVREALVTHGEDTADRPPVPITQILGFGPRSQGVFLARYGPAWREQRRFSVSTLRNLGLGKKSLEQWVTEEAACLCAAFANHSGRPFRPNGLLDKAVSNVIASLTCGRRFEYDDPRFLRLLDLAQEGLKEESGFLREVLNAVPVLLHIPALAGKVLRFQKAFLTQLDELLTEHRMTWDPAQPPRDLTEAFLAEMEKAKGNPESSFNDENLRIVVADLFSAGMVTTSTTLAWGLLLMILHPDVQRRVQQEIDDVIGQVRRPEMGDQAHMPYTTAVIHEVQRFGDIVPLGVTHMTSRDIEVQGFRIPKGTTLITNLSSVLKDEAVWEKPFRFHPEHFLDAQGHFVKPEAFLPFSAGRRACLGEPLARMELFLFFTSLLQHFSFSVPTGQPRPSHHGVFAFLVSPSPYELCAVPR

[18] = system: Mus musculus; assay: Decrease of Akt level in human NCI-H1975 cells xenografted in NOD-scid IL2Rgamma-null mouse at 10 mg/kg, ip administered daily followed by weekend rest for 2 weeks by immunohistochemical analysis; assay type: functional, organism-based
[19] = system: Mus musculus; assay: Toxicity in NOD-scid IL2Rgamma-null mouse xenografted with human NCI-H1975 cells assessed as mortality at 10 mg/kg, ip administered daily followed by weekend rest for 2 weeks measured twice per week during compound dosing; assay type: organism-based; conditions: in vivo, 336 h
Outline: (§4)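 NSG mice (8 per group, randomised) received 2.0 × 10^6 H1975 cells s.c. in the left flank on day zero. Dosing began once tumours reached 500 mm3: i.p. at 10 mg/kg or DMSO vehicle, daily with weekend rest, for 2 weeks. Body weight tracked and deaths recorded during treatment. Housing in individually ventilated cages at 25±2 °C with a 12 h light-dark cycle.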

[20] = system: Mus musculus; assay: Toxicity in NOD-scid IL2Rgamma-null mouse xenografted with human NCI-H1975 cells assessed as body weight loss at 10 mg/kg, ip administered daily followed by weekend rest for 2 weeks measured twice per week during compound dosing; assay type: organism-based; conditions: in vivo, 336 h; outline: as §4
[21] = system: NCI-H1975; assay: Induction of apoptosis in gefitinib-resistant human NCI-H1975 cells assessed as viable cells at 0.5 uM after 24 hrs by Annexin V-FITC/propidium iodide staining based flow cytometry (reference value: 92.68%); assay type: functional; conditions: NCI-H1975, 24 h, read-out: Activity
[22] = molecular target: T2, Heat shock protein HSP90 (Homo sapiens) (UniProt P07900+P08238); conditions: NCI-H1975, 0.05 to 2 uM
[23] = molecular target: T2, Heat shock protein HSP90 (Homo sapiens); conditions: NCI-H1975, 0.05 to 2 uM; remark: listed apart in the source
[24] = molecular target: T2, Heat shock protein HSP90 (Homo sapiens); conditions: NCI-H1975, 0.05 to 2 uM; remark: listed apart in the source
[25] = molecular target: T2, Heat shock protein HSP90 (Homo sapiens); conditions: NCI-H1975, 0.05 to 2 uM; remark: listed apart in the source
[26] = molecular target: T2, Heat shock protein HSP90 (Homo sapiens); conditions: NCI-H1975, 0.05 to 2 uM; remark: listed apart in the source
[27] = molecular target: T2, Heat shock protein HSP90 (Homo sapiens); conditions: NCI-H1975, 0.05 to 2 uM; remark: listed apart in the source

In the case of `COC1=C2C[C@@H](C)C[C@H](OC)[C@H](O)[C@@H](C)/C=C(\C)[C@H](OC(N)=O)[C@@H](OC)/C=C\C=C(/C)C(=O)NC(=CC1=O)C2=O` [GELDANAMYCIN], the GI50 [1] is reported as 0.43 µM, the GI50 [2] is reported as 0.56 µM and the viability at 1 µM [3] is reported as 65.7%.

`O=C(c1cc(Cl)c(O)cc1O)N1CCc2ccsc2C1` gave a GI50 [1] of 5.4 µM, a GI50 [2] of 8.7 µM and an IC50 [4] of 0.136 µM.

Compound `Oc1cc(O)c(-c2nc3ccccc3o2)cc1Cl` has a GI50 [1] of over 50 µM, a GI50 [2] of over 50 µM and an IC50 [4] of over 1 µM.

In the case of `O=C(Nc1ccccc1)c1cc(Cl)c(O)cc1O`, the GI50 [2] is reported as over 50 µM and the IC50 [4] is reported as over 1 µM.

`O=C(c1cc(Cl)c(O)cc1O)N1CCN(c2ccccc2)CC1` showed a GI50 [1] of 9.3 µM, a GI50 [2] of 19.1 µM and an IC50 [4] of 0.481 µM.

With `CC(C)c1cc(C(=O)N2CCc3sccc3C2)c(O)cc1O` the Activity [5] was “Active”, the Activity [6] was “Active” and the Activity [7] was “Active”. For the same compound, the Activity [8] was 3.67%, the Activity [9] was 3.77% and the Activity [10] was 8.67%. For the same compound, the Activity [11] was “Non-Toxic”, the GI50 [1] was 0.11 µM and the GI50 [2] was 0.31 µM. For the same compound, the IC50 [4] was 0.0503 µM, the TGI [12] was “Active” and the IC50 [13] was over 50 µM. The IC50 [14] was over 50 µM, the IC50 [15] was over 50 µM and the IC50 [16] was over 50 µM. The IC50 [17] was over 50 µM, the Activity [18] was “Active” and the Activity [19] was “Non-Toxic”. The Activity [20] was “Non-Toxic”, the viability at 0.5 µM [21] was 83.9% and the inhibition [22] was “Active”. For the same compound, the inhibition [23] was “Active”, the inhibition [24] was “Active” and the inhibition [25] was “Active”. The inhibition [26] was “Active”, the inhibition [27] was “Active” and the viability at 1 µM [3] was 76%.

With `O=C(c1cc(Cl)c(O)cc1O)N1CCc2ccccc2C1` the GI50 [1] was 7.1 µM, the GI50 [2] was 19.9 µM and the IC50 [4] was 0.183 µM.

In the case of `O=C(Nc1ccc(O)cc1)c1cc(Cl)c(O)cc1O`, the GI50 [2] is reported as over 50 µM and the IC50 [4] is reported as over 1 µM.

Source: ChEMBL document CHEMBL3877290, “Targeting the entry region of Hsp90's ATP binding pocket with a novel 6,7-dihydrothieno[3,2-c]pyridin-5(4H)-yl amide” (Eur J Med Chem, 2016)
